Assay outcomes deposited in PubChem by The Scripps Research Institute Molecular Screening Center.
Shown are actives, neighbours in structure and some others; about 2.5% of the full set was active somewhere.
SIAE primary – inhibitors of human sialic acid acetylesterase SIAE | SIAE FP-Rh probe binding, fluorescence polarization | Q9HAT2 | AID 1053197 | inhibition, % at 9.66 µM | 0.69% of 370,000 active;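 active means inhibition above a cutoff: mean of compounds within the control limits plus 3 SD of those, cut at about 17% in these data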
HTRA1 inhibitor – inhibitors of human serine peptidase HTRA1. Q92743. 0.5% of 340,000 active. inhibition, % at 5.96 µM. recombinant HTRA1, FP-rhodamine activity-based probe, fluorescence polarization; in the data active means inhibition above about 36%
TCR CD3 inh – inhibitors of human TCR-CD3 interaction; AID 651800; inhibition, % at 9.4 µM; TAMRA-labeled TCR probe fluorescence, biochemical; 0.37% of 360,000 active; in the data active means inhibition above about 19%;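 further: recombinant mutant TCR 2C K166C tagged with TAMRA read by polarization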
PRMT1 inh – PRMT1 (human) inhibition, primary screen. Q99873. recombinant PRMT1, activity-based probe fluorescence polarization. inhibition, % at 2.79 µM. 1.3% of 370,000 active;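 active means inhibition above about 21% made by adding two undisclosed values, limit read from the data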
mABHD4 FP – inhibitors of mouse ABHD4. Q8VD66. purified mABHD4, FP-Rh probe fluorescence polarization. inhibition, % at 8.92 µM. 0.54% of 370,000 active. AID 720543;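 active means inhibition exceeding the mean over every tested compound plus 3 SD, cut at about 30% in these data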
Target sequence (Q8VD66 whole entry, looked up): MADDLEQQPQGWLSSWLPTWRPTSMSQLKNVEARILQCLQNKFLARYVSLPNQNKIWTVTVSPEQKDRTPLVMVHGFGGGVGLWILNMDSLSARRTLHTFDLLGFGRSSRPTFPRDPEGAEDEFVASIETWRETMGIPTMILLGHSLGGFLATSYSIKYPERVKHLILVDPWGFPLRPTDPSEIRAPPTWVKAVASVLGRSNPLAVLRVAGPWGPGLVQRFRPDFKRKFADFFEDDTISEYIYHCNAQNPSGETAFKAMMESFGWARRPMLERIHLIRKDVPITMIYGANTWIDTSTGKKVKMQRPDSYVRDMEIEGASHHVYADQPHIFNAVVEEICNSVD
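Test system: mouse ABHD4 enzyme, wild type. Reagent: FP-Rh fluorescent activity-based probe, added after compound pre-incubation. Timing: pre-incubation 45 min, probe exposure 60 min, at 25 °C. Technique: FP readout, ex 525 nm / em 598 nm. Benchmarks: high control S159A mutant with DMSO, low control median of compound wells.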
SIAE confirm – confirmation of human SIAE inhibitors. inhibition, % at 9.66 µM. 13% of 2,300 active. shares compounds with SIAE primary. SIAE FP-Rh activity-based probe, fluorescence polarization;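 active means mean inhibition of the replicates above the hit cutoff set in the primary screen, cut at about 17% in these data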;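 further: inhibitors lower polarization as more probe stays unbound to SIAE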
Of the large screens only hits and unclear results are named; the others gave an inactive call (follow-up assays come after a bar, where shown).

COc1cc(/C=N/Nc2ccc(C(F)(F)F)cn2)cc(OC)c1O	SIAE primary 18 | SIAE confirm inactive
C[C@H]1CN([C@@H](C)CO)C(=O)CCCn2cc(nn2)CO[C@@H]1CN(C)C(=O)c1ccc2ccn(C)c2c1	none (no result: HTRA1 inhibitor)
O=C(NC1CCCCCC1)c1ccc(Br)o1	none
CC1CCN(C(=O)c2ccc(S(=O)(=O)N3CCOCC3)cc2)CC1	none
Cc1cc(N2CCCC2)n2nc(C)nc2n1	SIAE primary 19 | SIAE confirm inactive
COc1cc(C2c3c([nH]c(=O)[nH]c3=O)Nc3ccc4ccccc4c32)ccc1O (stereo unspecified)	SIAE primary 30 | SIAE confirm 37
COc1cc(S(=O)(=O)NCCCN2CCOCC2)ccc1-n1cnnn1	SIAE primary 17 | SIAE confirm inactive
Cc1cccc(OCC(=O)O/N=C(\N)c2ccccn2)c1C	SIAE primary 31 | SIAE confirm inactive
Cn1c(SCc2ccccc2)nnc1-c1cnccn1	SIAE primary 20 | SIAE confirm inactive
O=P(c1ccccc1)(c1ccccc1)C(O)c1ccncc1 (stereo unspecified)	SIAE primary 24 | SIAE confirm inactive
CCOc1ccc(CCNC(=O)c2cc3sccc3n2CC)cc1OC	none (no result: HTRA1 inhibitor, TCR CD3 inh)
O=C(Nc1ccccc1)/C(=C/c1cccnc1)NC(=O)c1ccco1	SIAE primary 20 | SIAE confirm inactive
COc1cc(Cl)c(C)cc1NC(=O)CSCC#N	none
COC(=O)c1ccc(N2CCOCC2)c(NC(=O)c2ccco2)c1	none
COC(=O)C1=C(C)N(C)C(=NCc2ccccc2C(F)(F)F)NC1CCc1ccccc1 (stereo unspecified)	none (no result: HTRA1 inhibitor)
C[C@H](CO)N1C[C@H](C)[C@H](CN(C)S(=O)(=O)c2ccccc2)Oc2ccc(NC(=O)NC3CCCCC3)cc2CC1=O	SIAE primary 30 | SIAE confirm inactive
Cn1cnnc1SCC(=O)c1cc2ccccc2oc1=O	SIAE primary 18 | SIAE confirm inactive
O=[N+]([O-])c1cccc(C(=S)N2CCN(c3ccccc3F)CC2)c1	none
Cn1c(NN)nc2sc3c(c2c1=O)CC(C)(C)OC3	none
CC(C)NC(=O)Cn1c(SCC(=O)N2CCCc3ccccc32)nc2ccccc21	SIAE primary 18 | SIAE confirm inactive
COc1ccc(S(=O)(=O)N2CCc3ccccc32)cc1C(=O)OCc1nnc(-c2ccccc2)o1	none
Cc1ncc(CO)c(/C=N/NC(=S)Nc2ccc(C(C)C)cc2)c1O	SIAE primary 18 | SIAE confirm inactive
COc1cc(NC(=O)[C@H]2O[C@@H](n3cnc4c(N)ncnc43)[C@H](O)[C@@H]2O)cc(OC)c1OC	SIAE primary 61 (no result: HTRA1 inhibitor) | SIAE confirm 69
O=C(NCc1ccccn1)C(=O)NCC1OCCCN1S(=O)(=O)c1ccc(F)cc1 (stereo unspecified)	none
CSCCC(NC(=O)COc1ccccc1)C(=O)N1CCN(c2ccccc2O)CC1 (stereo unspecified)	SIAE primary 18 | SIAE confirm inactive
COCCSc1nnc(NC(=O)c2ccc3c(c2)OCO3)s1	SIAE primary 18 | SIAE confirm inactive
CC(=O)NCCCc1nc2ccccc2n1Cc1c(F)cccc1Cl	none
CCOC(=O)c1c(NC(=O)CC2Sc3ccc(C(F)(F)F)cc3NC2=O)sc(C)c1C (stereo unspecified)	none
N#CC1=C2N=C(N)c3ccccc3N2C2=C(C(=O)CCC2)C1c1ccccc1F (stereo unspecified)	none
COc1ccc(N=C2SC(C(=O)O)CC(=O)N2C)cc1 (stereo unspecified)	SIAE primary 25 | SIAE confirm inactive
CCCCCCCCNCCS(=O)(=O)NC1CCCCC1	none
Cc1ccc(NC(=Nc2ccc(Br)cc2)N2CCOCC2)cc1C	SIAE primary 18 | SIAE confirm inactive
CC(C)CN(C(=O)c1cccc(S(=O)(=O)N2CCN(Cc3ccccc3)CC2)c1)C1CCS(=O)(=O)C1 (stereo unspecified)	none
COc1cc(C(=O)NCCc2ncccc2C)ccc1OC1CCN(C(C)=O)CC1	none
CCOc1ccc(NC(=O)C(C)NC(=O)c2ccccc2Cl)cc1S(=O)(=O)N1CCCC1 (stereo unspecified)	none
Cc1nn(-c2ccccc2)c(N2CCCC2)c1/C=N/NC(=S)Nc1ccc(F)cc1	none
